Test results: ChEMBL document CHEMBL5247578, “Effective synthesis of benzimidazoles-imidazo[1,2-a]pyrazine conjugates: A comparative study of mono-and bis-benzimidazoles for antitumor activity” (Eur J Med Chem, 2019)

What was measured:
U-251 = assay: Antiproliferative activity against human U-251 cells assessed as cell growth inhibition by measuring lethal concentration incubated for 48 hrs by sulforhodamine B assay; assay type: functional; settings: read-out: LC50 (the source's name)
In short: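 NCI-60 five-dose screen (10^-4 to 10^-8 M, 10-fold dilutions; DMSO stocks). Cells in RPMI 1640 with 5% FBS and 2 mM L-glutamine, preincubated 24 h, then exposed 48 h at 37 °C, 5% CO2. Fixed with cold TCA, stained with 0.4% SRB, absorbance read at 515 nm. Time-zero plates used as reference. LC50 taken from [(Ti-Tz)/Tz]×100 […].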

UACC-62 [1] = assay: Antiproliferative activity against human UACC-62 cells assessed as cell growth at 0.0001 M incubated for 48 hrs by SRB assay relative to control; assay type: functional; settings: read-out: Activity
SK-MEL-5 = assay: Growth inhibition against human SK-MEL-5 cells incubated for 48 hrs by sulforhodamine B assay; assay type: functional
A498 [2] = assay: Antiproliferative activity against human A498 cells assessed as cell growth at 0.0001 M incubated for 48 hrs by SRB assay relative to control; assay type: functional; settings: read-out: Activity
In short: (§1)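 NCI-60 five-dose screen over 10^-4–10^-8 M (10-fold dilutions). Cells grown in RPMI 1640 with 5% FBS and 2 mM L-glutamine, seeded at 5,000–40,000 cells/well and preincubated 24 h. Drug from DMSO stock, 48 h at 37 °C, 5% CO2. Adherent cells TCA-fixed and stained with 0.4% SRB; A515 read. Percent growth = (Ti−Tz)/(C−Tz)×100, or (Ti−Tz)/Tz×100 when Ti<Tz.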

HCT-15 = assay: Antiproliferative activity against human HCT-15 cells assessed as cell growth at 0.0001 M incubated for 48 hrs by SRB assay relative to control; assay type: functional; settings: read-out: Activity
In short: (§2)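 NCI-60 five-dose screen (10^-4 to 10^-8 M). Cells grown in RPMI 1640 with 5% FBS and 2 mM L-glutamine, plated at 5,000-40,000 cells/well and preincubated 24 h. Drug given from DMSO stock, then 48 h at 37 °C, 5% CO2. For adherent lines, cells fixed with cold TCA, SRB-stained and read at 515 nm. Percent growth taken against time-zero and untreated control.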

HOP-62 = assay: Antiproliferative activity against human HOP-62 cells assessed as cell growth at 0.0001 M incubated for 48 hrs by SRB assay relative to control; assay type: functional; settings: read-out: Activity; in short: as §2
T47D = assay: Antiproliferative activity against human T47D cells assessed as cell growth at 0.00001 M incubated for 48 hrs by SRB assay relative to control; assay type: functional; settings: read-out: Activity
Hs-578T [3] = assay: Growth inhibition against human Hs-578T cells assessed as total growth inhibitory concentration incubated for 48 hrs by sulforhodamine B assay; assay type: functional
PC-3 [4] = assay: Antiproliferative activity against human PC-3 cells assessed as cell growth inhibition by measuring lethal concentration incubated for 48 hrs by sulforhodamine B assay; assay type: functional; settings: read-out: LC50 (the source's name)
SK-MEL-2 [5] = assay: Growth inhibition against human SK-MEL-2 cells assessed as total growth inhibitory concentration incubated for 48 hrs by sulforhodamine B assay; assay type: functional
SNB-19 [6] = assay: Antiproliferative activity against human SNB-19 cells assessed as cell growth at 0.0001 M incubated for 48 hrs by SRB assay relative to control; assay type: functional; settings: read-out: Activity
HOP-92 = assay: Antiproliferative activity against human HOP-92 cells assessed as cell growth inhibition by measuring lethal concentration incubated for 48 hrs by sulforhodamine B assay; assay type: functional; settings: read-out: LC50 (the source's name)
NCI-H322M = assay: Antiproliferative activity against human NCI-H322M cells assessed as cell growth at 0.00000001 M incubated for 48 hrs by SRB assay relative to control; assay type: functional; settings: dose 10 nM, read-out: Activity
COLO 205 = assay: Antiproliferative activity against human COLO 205 cells assessed as cell growth at 0.00001 M incubated for 48 hrs by SRB assay relative to control; assay type: functional; settings: read-out: Activity; in short: as §1
SK-MEL-2 [7] = assay: Antiproliferative activity against human SK-MEL-2 cells assessed as cell growth at 0.00001 M incubated for 48 hrs by SRB assay relative to control; assay type: functional; settings: read-out: Activity
CCRF-CEM = assay: Antiproliferative activity against human CCRF-CEM cells assessed as cell growth at 0.000001 M incubated for 48 hrs by SRB assay relative to control; assay type: functional; settings: read-out: Activity; in short: as §1
UACC-62 [8] = assay: Antiproliferative activity against human UACC-62 cells assessed as cell growth at 0.00000001 M incubated for 48 hrs by SRB assay relative to control; assay type: functional; settings: dose 10 nM, read-out: Activity
IGROV-1 = assay: Growth inhibition against human IGROV-1 cells assessed as total growth inhibitory concentration incubated for 48 hrs by sulforhodamine B assay; assay type: functional
UACC-257 = assay: Growth inhibition against human UACC-257 cells incubated for 48 hrs by sulforhodamine B assay; assay type: functional
RXF 393 = assay: Growth inhibition against human RXF 393 cells incubated for 48 hrs by sulforhodamine B assay; assay type: functional
SW-620 = assay: Antiproliferative activity against human SW620 cells assessed as cell growth at 0.000001 M incubated for 48 hrs by SRB assay relative to control; assay type: functional; settings: read-out: Activity
Calf thymus DNA [9] = assay: Binding affinity to calf thymus DNA assessed as quenching constant at temperature of 298 K by fluorescence spectroscopic method; assay type: nucleic-acid assay; settings: Bos taurus
A498 [10] = assay: Growth inhibition against human A498 cells assessed as total growth inhibitory concentration incubated for 48 hrs by sulforhodamine B assay; assay type: functional
Calf thymus DNA [11] = assay: Binding affinity to calf thymus DNA assessed as DNA intercalation by measuring Stem-Volmer quenching constant at temperature of 298 K by fluorescence spectroscopic method; assay type: nucleic-acid assay; settings: Bos taurus
PC-3 [12] = assay: Antiproliferative activity against human PC-3 cells assessed as cell growth at 0.0000001 M incubated for 48 hrs by SRB assay relative to control; assay type: functional; settings: dose 100 nM, read-out: Activity
EKVX = assay: Antiproliferative activity against human EKVX cells assessed as cell growth inhibition by measuring lethal concentration incubated for 48 hrs by sulforhodamine B assay; assay type: functional; settings: read-out: LC50 (the source's name)
SR = assay: Growth inhibition against human SR cells assessed as total growth inhibitory concentration incubated for 48 hrs by sulforhodamine B assay; assay type: functional
SNB-19 [13] = assay: Growth inhibition against human SNB-19 cells incubated for 48 hrs by sulforhodamine B assay; assay type: functional
Hs-578T [14] = assay: Antiproliferative activity against human Hs-578T cells assessed as cell growth at 0.000001 M incubated for 48 hrs by SRB assay relative to control; assay type: functional; settings: read-out: Activity
In short: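 NCI-60 five-dose mode, 10^-4 to 10^-8 M in 10-fold steps. RPMI 1640, 5% FBS, 2 mM L-glutamine; 24 h preincubation, then 48 h drug exposure at 37 °C. Stocks in DMSO at 400× the top concentration, diluted in medium with gentamicin. TCA fixation, SRB staining, absorbance at 515 nm. Percent growth from time-zero (Tz), control (C) and test (Ti) readings.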

MDA-MB-231 = assay: Antiproliferative activity against human MDA-MB-231 cells assessed as cell growth at 0.00001 M incubated for 48 hrs by SRB assay relative to control; assay type: functional; settings: read-out: Activity
MOLT-4 = assay: Antiproliferative activity against human MOLT-4 cells assessed as cell growth inhibition by measuring lethal concentration incubated for 48 hrs by sulforhodamine B assay; assay type: functional; settings: read-out: LC50 (the source's name)

| Compound | CC50 (U-251) [µM] | growth at 100 µM (UACC-62 [1]) [%] | GI50 (SK-MEL-5) [µM] | growth at 100 µM (A498 [2]) [%] | growth at 100 µM (HCT-15) [%] | growth at 100 µM (HOP-62) [%] | growth at 10 µM (T47D) [%] | TGI (Hs-578T [3]) [µM] | CC50 (PC-3 [4]) [µM] | TGI (SK-MEL-2 [5]) [µM] | growth at 100 µM (SNB-19 [6]) [%] | CC50 (HOP-92) [µM] | growth at 0.01 µM (NCI-H322M) [%] | growth at 10 µM (COLO 205) [%] | growth at 10 µM (SK-MEL-2 [7]) [%] | growth at 1 µM (CCRF-CEM) [%] | growth at 0.01 µM (UACC-62 [8]) [%] | TGI (IGROV-1) [µM] | GI50 (UACC-257) [µM] | GI50 (RXF 393) [µM] | other results |
| --- | --- | --- | --- | --- | --- | --- | --- | --- | --- | --- | --- | --- | --- | --- | --- | --- | --- | --- | --- | --- | --- |
| c1ccc(Cn2cnc3ccc(-c4nc(-c5ccc6c(c5)ncn6C5CCCCC5)cn5ccnc45)cc32)cc1 | > 100 | 9 | 1.5 | -83 | 3 | 5 | -2 | > 100 | > 100 | 4.85 | 32 | 5.5 | 97 | -61 | -41 | 72 | 92 | > 100 | 2.24 | 1.22 | growth at 1 µM (SW-620): 108%; Kq (Calf thymus DNA [9]): 1.19 10^12/M/s; TGI (A498 [10]): 3.57 µM; KSV (Calf thymus DNA [11]): 1.19 10^4/M; growth at 0.1 µM (PC-3 [12]): 96%; CC50 (EKVX): > 100 µM; TGI (SR): > 100 µM; GI50 (SNB-19 [13]): 4.54 µM; growth at 1 µM (Hs-578T [14]): 88%; growth at 10 µM (MDA-MB-231): -63%; CC50 (MOLT-4): > 100 µM |
| COc1ccc(-c2cn3ccnc3c(-c3ccc4ncn(C5CCCCC5)c4c3)n2)cc1 | > 100 | 8 | 0.698 | 24 | 13 | 8 | -24 | 49.3 | > 100 | > 100 | 15 | > 100 | 92 | 1 | 21 | 59 | 94 | > 100 | > 100 | 1.3 | growth at 1 µM (SW-620): 42%; Kq (Calf thymus DNA [9]): 4.65 10^12/M/s; TGI (A498 [10]): > 100 µM; KSV (Calf thymus DNA [11]): 4.65 10^4/M; growth at 0.1 µM (PC-3 [12]): 98%; CC50 (EKVX): > 100 µM; TGI (SR): > 100 µM; GI50 (SNB-19 [13]): 0.836 µM; growth at 1 µM (Hs-578T [14]): 53%; growth at 10 µM (MDA-MB-231): 12%; CC50 (MOLT-4): > 100 µM |
